Rows were chosen to be rich in hits. Some 3.1% of all compounds tested hit in one or more screens of this group.
KCNK9 block: inhibitors of human KCNK9 two-pore domain potassium channel; Q9NPC2; HEK293 KCNK9, FluxOR thallium flux fluorescence; stronger effect = lower value; B-score at 10 µM; 1.2% of 310,000 active;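 active means ratio B-score over 3 SD below the library mean, with starting fluorescence within 5 SD of its mean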;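 further: negative B-score means less thallium flux so channel inhibition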
KCNK3 inh: human KCNK3 channel inhibition, primary screen. O14649. CHO-KCNK3 thallium flux, FluxOR fluorescence; stronger effect = lower value. B-score at 10 µM. 0.84% of 340,000 active. AID 602410;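 active means B-score under library mean minus 4 SD, starting fluorescence ratio at most library mean plus 5 SD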;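 further: more negative B-score means stronger inhibition of thallium flux through KCNK3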
KCNQ1 inh: inhibitors of human KCNQ1 potassium channel. CHO-K1 KCNQ1, FluxOR thallium flux fluorescence; stronger effect = higher value. B-score at 10 µM. 1.3% of 310,000 active. AID 2642;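 active means compounds whose thallium flux B-score, printed positive for inhibition, exceeds three library SD while starting fluorescence stays within three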;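 further: channel opened by potassium depolarization with thallium stimulus after 20 min compound exposure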
hERG protect: compounds protecting human hERG from proarrhythmic drug block; Q12809; CHO-hERG, FluxOR thallium flux, dofetilide IC70 present; activation (rescue from dofetilide block), less the hit threshold, % at 10 µM; 0.51% of 310,000 active; AID 1511;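 active means activation above the mean of controls blocked by dofetilide plus 5 SD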;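 further: thallium influx through hERG after potassium depolarization seen as dye fluorescence rise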
Target sequence (Q12809 whole entry, looked up): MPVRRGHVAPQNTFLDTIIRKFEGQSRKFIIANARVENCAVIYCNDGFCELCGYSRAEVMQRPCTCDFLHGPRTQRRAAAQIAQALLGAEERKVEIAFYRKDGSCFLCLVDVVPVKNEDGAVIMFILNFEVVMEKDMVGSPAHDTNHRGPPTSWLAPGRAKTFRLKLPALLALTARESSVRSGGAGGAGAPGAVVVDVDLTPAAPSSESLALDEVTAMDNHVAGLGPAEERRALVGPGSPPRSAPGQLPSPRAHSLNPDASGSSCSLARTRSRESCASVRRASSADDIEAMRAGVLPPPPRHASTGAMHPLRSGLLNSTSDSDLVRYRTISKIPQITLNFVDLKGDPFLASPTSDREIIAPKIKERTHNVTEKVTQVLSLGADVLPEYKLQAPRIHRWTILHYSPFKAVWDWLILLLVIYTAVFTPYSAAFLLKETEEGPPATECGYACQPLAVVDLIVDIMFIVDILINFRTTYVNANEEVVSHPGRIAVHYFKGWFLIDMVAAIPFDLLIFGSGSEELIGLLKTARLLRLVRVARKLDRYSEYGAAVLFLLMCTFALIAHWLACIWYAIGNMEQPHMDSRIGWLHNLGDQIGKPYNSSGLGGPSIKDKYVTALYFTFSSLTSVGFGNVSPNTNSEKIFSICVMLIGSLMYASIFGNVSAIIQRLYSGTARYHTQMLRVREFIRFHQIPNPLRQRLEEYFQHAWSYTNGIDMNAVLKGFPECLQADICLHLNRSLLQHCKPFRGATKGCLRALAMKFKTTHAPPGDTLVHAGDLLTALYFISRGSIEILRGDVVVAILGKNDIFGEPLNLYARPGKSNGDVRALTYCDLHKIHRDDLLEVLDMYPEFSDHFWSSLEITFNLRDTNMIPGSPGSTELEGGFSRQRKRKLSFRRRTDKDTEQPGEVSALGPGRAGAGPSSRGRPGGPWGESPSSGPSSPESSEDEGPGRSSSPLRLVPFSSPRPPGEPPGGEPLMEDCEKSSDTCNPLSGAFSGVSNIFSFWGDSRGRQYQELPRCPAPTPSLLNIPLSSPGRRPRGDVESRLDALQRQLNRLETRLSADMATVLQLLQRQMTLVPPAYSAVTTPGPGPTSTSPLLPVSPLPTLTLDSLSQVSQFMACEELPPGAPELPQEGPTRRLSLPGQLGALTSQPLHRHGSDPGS
KCNQ1 pot: potentiates or activates the human KCNQ1 potassium channel | P51787 | CHO-K1 KCNQ1, thallium flux FluxOR fluorescence; stronger effect = higher value | B-score at 10 µM | 0.35% of 310,000 active | AID 2648;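 active means fluorescence ratio B-score, a plate-corrected score, at least three library SD, with initial intensity B-score within 5 SD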
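Doses: Single concentration per compound, DMSO matched to controls | Test system: KCNQ1-transfected CHO-K1 cells | Timing: 90 min dye loading and 20 min compound exposure, both at room temperature | Measured by: Kinetic FluxOR thallium fluorescence, 10-s 1-Hz baseline, 110-s post-stimulus read | Medium: Assay buffer with matched DMSO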
Starred values were filed as active, the others as inactive.

Screening CC(C)C(C)NC(=O)CSc1nc2scc(-c3ccco3)c2c(=O)n1-c1ccccc1 (configuration not stated) returned KCNK9 block -6.8*, KCNK3 inh inactive, KCNQ1 inh inactive, hERG protect -4 and KCNQ1 pot inactive.
`Cc1c(NC(=O)COC(=O)c2ccc(Cl)nc2)c(=O)n(-c2ccccc2)n1C` gave KCNK3 inh inactive.
COC(=O)C1=NNC2(c3ccc(C)cc3)C(=O)N(c3ccc(C)cc3)C(=O)C12 (configuration not stated) was read as KCNK9 block inactive, KCNK3 inh inactive, KCNQ1 inh inactive, hERG protect -10 and KCNQ1 pot inactive.
`O=C(Nc1ccccc1)/C(=C/c1ccccc1)c1ccccc1` gave KCNK9 block -7*, KCNK3 inh inactive, KCNQ1 inh inactive, hERG protect -11 and KCNQ1 pot inactive.
`CC(C)(C)C(=O)NC(=S)NNC(=O)c1ccc(Cl)cc1Cl` gave KCNK9 block inactive, KCNK3 inh inactive, KCNQ1 inh inactive, hERG protect -9 and KCNQ1 pot 16*.
For COc1ccc(S(=O)(=O)N2CCN(Cc3ccc4c(c3)OCO4)CC2)cc1 the results were KCNK9 block inactive, KCNK3 inh inactive, KCNQ1 inh inactive, hERG protect -6 and KCNQ1 pot inactive.
For Cc1ccc(C(=O)COC(=O)c2cc(Cl)nc3ccccc23)cc1C the results were KCNK9 block inactive, KCNK3 inh inactive, KCNQ1 inh inactive, hERG protect -6 and KCNQ1 pot inactive.
For CC(C)c1ccccc1-n1c(SCC(=O)N2CCc3ccccc3C2)nc2ccccc2c1=O the results were KCNK9 block inactive, KCNK3 inh inactive, KCNQ1 inh 9*, hERG protect -11 and KCNQ1 pot inactive.
Screening O=C(Cn1nnc2ccccc21)OCc1ccccc1 returned KCNK9 block inactive, KCNK3 inh inactive, KCNQ1 inh inactive, hERG protect -13 and KCNQ1 pot inactive.
`CSc1nnc(-c2cc(-c3ccc(C)cc3)nc3ccccc23)o1` gave KCNK9 block -7.4*, KCNK3 inh inactive, KCNQ1 inh inactive, hERG protect -14 and KCNQ1 pot inactive.
Screening COc1ccc(S(=O)(=O)Nc2nc3ccccc3s2)cc1OC returned KCNK9 block inactive, KCNK3 inh inactive, KCNQ1 inh inactive, hERG protect 4.7* and KCNQ1 pot inactive.
For CC1CCCC(C)N1/N=C/c1ccc(C#N)cc1 (configuration not stated) the results were KCNK9 block inactive, KCNK3 inh inactive, KCNQ1 inh inactive, hERG protect -14 and KCNQ1 pot inactive.
COC(=O)c1cc(-c2ccc(S(=O)(=O)N3CCCC3)cc2)c(C(F)(F)F)s1 was read as KCNK9 block inactive, KCNK3 inh inactive, KCNQ1 inh inactive, hERG protect -11 and KCNQ1 pot inactive.
For Fc1cccc(CO/N=C/c2c(-c3ccccc3)nc3ccc(Cl)cn23)c1 the results were KCNK9 block -6.6*, KCNK3 inh inactive, KCNQ1 inh inactive, hERG protect 6.7* and KCNQ1 pot inactive.
CN(C)CCN(C(=O)c1cccc2ccccc12)c1nc2cc3c(cc2s1)OCO3 was read as KCNK9 block inactive, KCNK3 inh inactive, KCNQ1 inh 6*, hERG protect -21 and KCNQ1 pot inactive.
`CCCOc1cc(N(CC)CC)ccc1/C=C(/C#N)c1nc2ccc(C)cc2[nH]1` gave KCNK9 block -11*, KCNK3 inh inactive, KCNQ1 inh inactive, hERG protect -18 and KCNQ1 pot inactive.
For CN(C)S(=O)(=O)c1ccc(Cl)c(C(=O)Nc2ccccc2[N+](=O)[O-])c1 the results were KCNK9 block inactive, KCNK3 inh inactive, KCNQ1 inh inactive, hERG protect -14 and KCNQ1 pot inactive.
`Cc1sc2ncnc(N3CCC(C(=O)Nc4ccc(Cl)c(Cl)c4)CC3)c2c1C` gave KCNK3 inh -10*.
For CN(C)S(=O)(=O)c1ccc(NC(=O)c2ccc(Br)o2)cc1 the results were KCNK9 block inactive, KCNK3 inh inactive, KCNQ1 inh inactive, hERG protect -13 and KCNQ1 pot inactive.
`COC(=O)c1ccc(CNC(=O)c2ccc(S(=O)(=O)N(C)c3ccccc3OC)cc2)cc1` gave KCNK3 inh inactive.
For COc1ccccc1C(O)(c1ccccc1)c1ccccc1OC the results were KCNK3 inh -10*.
For CCOc1ccccc1NC(=O)C1CCCC1 the results were KCNK3 inh inactive.
Cn1c(=O)c2[nH]c(CCCCCCCc3nc4ccccc4[nH]3)nc2n(C)c1=O was read as KCNK3 inh inactive.
For Cc1ccc(C(C)C)c(OCC(=O)OCC(=O)NC2CC2)c1 the results were KCNK3 inh inactive.
Screening CC[C@]12c3[nH]c4cc(-c5ccco5)ccc4c3CCN1C(=O)[C@@H](CC(=O)NCCC1=CCCCC1)C[C@@H]2C(=O)N1CCN(C(=O)c2ccco2)CC1 returned KCNK3 inh inactive.
For O=C(NC(=S)NCCC1=CCCCC1)c1ccc(Br)o1 the results were KCNK9 block inactive, KCNK3 inh inactive, KCNQ1 inh inactive, hERG protect 20* and KCNQ1 pot 33*.
Screening O=c1c2ccccc2c(C=NCc2ccccn2)c(O)n1-c1ccccc1Cl returned KCNK9 block inactive, KCNK3 inh inactive, KCNQ1 inh inactive, hERG protect 8.0* and KCNQ1 pot inactive.
Screening COc1ccc(OC)c2[nH]c(=O)c(CCNC(=O)C3CCCCC3)cc12 returned KCNK9 block inactive, KCNK3 inh inactive, KCNQ1 inh inactive, hERG protect -9 and KCNQ1 pot inactive.
`COc1ccc(-c2noc(N3CCC(C(=O)Nc4cccc(OC)c4)CC3)n2)cc1` gave KCNK9 block inactive, KCNK3 inh inactive, KCNQ1 inh inactive, hERG protect -11 and KCNQ1 pot inactive.
Screening CCCc1noc2c1/C(=N\O)CC(CC(C)SCC)C2 (configuration not stated) returned KCNK9 block -7*, KCNK3 inh inactive, KCNQ1 inh inactive, hERG protect -4 and KCNQ1 pot inactive.
`C=CCn1c(COc2ccc(Cl)cc2)nnc1SCc1ccc(C#N)cc1` gave KCNK9 block inactive, KCNK3 inh inactive, KCNQ1 inh inactive, hERG protect 4.8* and KCNQ1 pot inactive.

Bioassay records: PubChem BioAssay, Johns Hopkins Ion Channel Center
